In ChEMBL document CHEMBL4004805, “Tacrine-resveratrol fused hybrids as multi-target-directed ligands against Alzheimer's disease” (Eur J Med Chem, 2017):
Activity calls are given as the source filed them. The rule behind the calls is not given here.

Key:
[1] = biological target: T1, Acetylcholinesterase (Homo sapiens, UniProt P22303); experiment: Inhibition of acetylcholinesterase isolated from human red blood cells at 10 uM using acetylthiocholine as substrate preincubated for 5 mins followed by substrate addition measured every 2 mins by Ellman's method
Method in brief: (§1)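 Buffer was 0.1 M potassium phosphate, pH 7.4, with DTNB and enzyme (10 µL of 2.0 units/mL stock) in a 100 µL mix. Substrate was iodide salt (20 µL of 0.01 M). Inhibitor range 10-3–10-9 M. Absorbance rise read at 412 nm, 37 °C. Each concentration run in triplicate. IC50 is the concentration giving 50% loss of activity. Screening done at 10 µM before IC50 work.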

[2] = biological target: Cholinesterase (Homo sapiens) (UniProt P06276); experiment: Inhibition of butyrylcholinesterase isolated from human plasma at 10 uM using butyrylthiocholine as substrate preincubated for 5 mins followed by substrate addition measured every 2 mins by Ellman's method; method in brief: as §1
[3] = Neurotoxicity against Wistar rat primary cerebellar granule neurons assessed as decrease in cell survival at 5 uM after 24 hrs by MTT assay; type: toxicity, cell-based; conditions: primary cerebellar granule neuron
Method in brief: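 Cerebellar granule neurons came from 7-day-old Wistar rat pups, plated on poly-L-lysine in BME with 10% FBS and 25 mM KCl. Cytosine arabinoside (10 µmol/L) was added at 16 h. At 7 DIV, cells were moved to serum-free medium and exposed to 0–50 µM compound for 24 h. Survival was read by MTT at 570 nm as % of control; mean ± SE, four experiments at least in quadruplicate.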

[4] = test system: HepG2; experiment: Hepatotoxicity against human HepG2 cells assessed as decrease in cell viability at 5 to 50 uM after 24 hrs by MTT assay; type: toxicity, cell-based; conditions: hepg2, 24 h
Method in brief: (§2)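 HepG2 cells in high-glucose DMEM with 10% FBS were seeded at 8 x 10^3 cells/well, then exposed to 0–50 µM compound for 24 h in serum-free medium. MTT (0.1 mg/mL) was added for 20 min at 37 °C in the dark, formazan dissolved in Tris-HCl/5% Triton X-100, absorbance read at 570 nm. Viability as % of control; mean ± SE, four experiments at least in quadruplicate.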

[5] = Antioxidant activity of the compound assessed as DPPH radical scavenging activity after 30 mins; type: functional
Method in brief: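 DPPH (0.2 mM solution) was mixed 1:1 in methanol with compound (10-3–10-6 M). After 30 min at laboratory temperature, absorbance was read at 517 nm. Triplicates per concentration; EC50 is the concentration giving a 50% decrease in DPPH activity.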

[6] = Neurotoxicity against Wistar rat primary cerebellar granule neurons assessed as decrease in cell survival at 25 to 50 uM after 24 hrs by MTT assay; type: toxicity, cell-based; conditions: primary cerebellar granule neuron
[7] = biological target: Cholinesterase (Homo sapiens) (UniProt P06276); experiment: Inhibition of butyrylcholinesterase isolated from human plasma up to 100 uM using butyrylthiocholine as substrate preincubated for 5 mins followed by substrate addition measured every 2 mins by Ellman's method; method in brief: as §1
[8] = biological target: Amyloid-beta precursor protein (Homo sapiens) (UniProt P05067); experiment: Inhibition of amyloid beta 42 (unknown origin) self aggregation at 50 uM by ThT-based fluorometric method relative to control
Method in brief: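 Pretreated Aβ42 (50 µM final) was incubated at 30 °C in 10 mM phosphate buffer pH 8.0 with 10 mM NaCl, with or without inhibitor (50 µM). Samples were then diluted in 50 mM glycine-NaOH pH 8.5 containing 1.5 µM ThT. Fluorescence (ex 446/em 490 nm) was scanned for 300 s, plateau values averaged minus ThT background, giving % inhibition.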

[9] = biological target: T1, Acetylcholinesterase; experiment: Inhibition of acetylcholinesterase isolated from human red blood cells using acetylthiocholine as substrate preincubated for 5 mins followed by substrate addition measured every 2 mins by Ellman's method; method in brief: as §1
[10] = Neurotoxicity against Wistar rat primary cerebellar granule neurons assessed as decrease in cell survival at 5 to 50 uM after 24 hrs by MTT assay; type: toxicity, cell-based; conditions: primary cerebellar granule neuron
[11] = test system: Astrocyte; experiment: Antineuroinflammatory activity against LPS-induced Wistar rat primary astrocytes assessed as decrease in nitrite production after 24 hrs by Griess method; type: functional, cell-based
Method in brief: (§3)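 Microglia (shaken off) and astrocytes (trypsinized remainder) came from newborn Wistar rat cortical mixed glia grown 10–13 days. Cells were co-treated 24 h with LPS and compound (10–50 µM). Nitrite in the medium was measured by Griess reaction (sulfanilamide 5 mM, NEDA 40 mM) against a NaNO2 standard curve. Mean ± SE of 3 experiments, each at least in quadruplicate.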

[12] = test system: Microglia; experiment: Antineuroinflammatory activity against LPS-induced Wistar rat primary microglia cells assessed as decrease in nitrite production after 24 hrs by Griess method; type: functional, cell-based; method in brief: as §3
[13] = test system: Astrocyte; experiment: Immunomodulatory activity in LPS-induced Wistar rat primary astrocytes assessed as decrease in iNOS expression at 10 to 50 uM after 24 hrs by Western blot method; type: functional, cell-based
Method in brief: (§4)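 Rat primary microglia or astrocytes were exposed 24 h to LPS with compound (0–50 µM), then lysed; protein was measured by Lowry. Immunoblots used anti-iNOS, anti-TREM2 or anti-MRC1 with GAPDH as loading control, read by ECL and densitometry. Values are % of LPS alone; mean ± SE of 3 experiments.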

[14] = test system: Microglia; experiment: Immunomodulatory activity in LPS-induced Wistar rat primary microglia cells assessed as decrease in iNOS expression at 10 to 50 uM after 24 hrs by Western blot method; type: functional, cell-based; method in brief: as §4
[15] = test system: Primary glial cell; experiment: Immunomodulatory activity in LPS-induced Wistar rat primary glial cells assessed as decrease in MRC1 expression at 10 to 50 uM after 24 hrs by Western blot method; type: functional, cell-based; method in brief: as §4
[16] = test system: Primary glial cell; experiment: Immunomodulatory activity in LPS-induced Wistar rat primary glial cells assessed as decrease in TREME2 expression after 24 hrs by Western blot method; type: functional, cell-based; method in brief: as §4
[17] = test system: Primary glial cell; experiment: Immunomodulatory activity in LPS-induced Wistar rat primary glial cells assessed as decrease in TREME2 mRNA expression after 24 hrs; type: functional, cell-based
[18] = test system: Primary glial cell; experiment: Immunomodulatory activity in LPS-induced Wistar rat primary glial cells assessed as decrease in iNOS mRNA expression after 24 hrs; type: functional, cell-based
[19] = biological target: Acetylcholinesterase (Electrophorus electricus, UniProt O42275); experiment: Displacement of propidium iodide from electric eel AChE by spectrofluorometric method
Method in brief: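 Back-titration of a preformed EeAChE (2 µM)–propidium iodide (8 µM) complex in 1.0 mM Tris-HCl pH 8.0, with inhibitor added stepwise (final 8–56 µM; methanol stock). Fluorescence read at 635 nm, excitation 535 nm. Blanks were run for propidium alone, inhibitor plus propidium, and enzyme alone. KD derived by the Taylor–Lappi treatment, taking propidium KD = 0.7 µM.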

[20] = Hepatotoxicity against human HepG2 cells assessed as cell viability at 5 to 50 uM after 24 hrs by MTT assay relative to control; type: toxicity, cell-based; conditions: read-out: Activity; method in brief: as §2

T1 sequence (P22303 whole entry): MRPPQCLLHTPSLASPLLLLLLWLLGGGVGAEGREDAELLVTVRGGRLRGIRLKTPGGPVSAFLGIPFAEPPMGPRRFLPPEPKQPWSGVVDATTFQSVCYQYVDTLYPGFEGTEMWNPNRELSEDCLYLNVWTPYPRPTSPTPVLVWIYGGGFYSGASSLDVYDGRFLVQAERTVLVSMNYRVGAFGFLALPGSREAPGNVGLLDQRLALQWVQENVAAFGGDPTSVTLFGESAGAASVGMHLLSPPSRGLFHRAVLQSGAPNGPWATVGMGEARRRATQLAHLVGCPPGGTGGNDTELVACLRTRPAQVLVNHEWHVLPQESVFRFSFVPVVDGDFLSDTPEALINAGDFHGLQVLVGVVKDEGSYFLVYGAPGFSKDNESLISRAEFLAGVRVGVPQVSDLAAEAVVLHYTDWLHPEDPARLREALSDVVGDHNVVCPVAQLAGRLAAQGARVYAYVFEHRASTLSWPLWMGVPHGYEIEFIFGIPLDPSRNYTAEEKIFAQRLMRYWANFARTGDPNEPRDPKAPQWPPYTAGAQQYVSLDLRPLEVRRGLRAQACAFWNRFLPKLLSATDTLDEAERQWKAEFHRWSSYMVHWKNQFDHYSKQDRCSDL
Sequence of Cholinesterase (Homo sapiens) (P06276 whole entry): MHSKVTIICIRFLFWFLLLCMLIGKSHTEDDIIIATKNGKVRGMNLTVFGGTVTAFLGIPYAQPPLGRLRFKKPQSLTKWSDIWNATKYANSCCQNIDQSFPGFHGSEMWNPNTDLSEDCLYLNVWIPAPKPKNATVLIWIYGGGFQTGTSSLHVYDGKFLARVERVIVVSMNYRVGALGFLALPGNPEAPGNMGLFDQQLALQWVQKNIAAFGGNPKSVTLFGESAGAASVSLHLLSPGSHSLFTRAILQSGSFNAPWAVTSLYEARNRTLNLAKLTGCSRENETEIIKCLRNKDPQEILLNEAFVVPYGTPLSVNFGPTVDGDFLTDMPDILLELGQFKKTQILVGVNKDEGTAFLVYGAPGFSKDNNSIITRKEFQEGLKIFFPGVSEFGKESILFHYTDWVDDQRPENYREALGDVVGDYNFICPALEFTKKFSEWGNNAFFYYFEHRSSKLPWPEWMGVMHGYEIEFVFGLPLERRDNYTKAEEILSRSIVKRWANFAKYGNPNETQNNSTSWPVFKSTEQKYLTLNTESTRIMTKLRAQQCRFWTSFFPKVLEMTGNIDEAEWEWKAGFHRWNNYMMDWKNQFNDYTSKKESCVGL
Sequence of Amyloid-beta precursor protein (Homo sapiens) (P05067 whole entry): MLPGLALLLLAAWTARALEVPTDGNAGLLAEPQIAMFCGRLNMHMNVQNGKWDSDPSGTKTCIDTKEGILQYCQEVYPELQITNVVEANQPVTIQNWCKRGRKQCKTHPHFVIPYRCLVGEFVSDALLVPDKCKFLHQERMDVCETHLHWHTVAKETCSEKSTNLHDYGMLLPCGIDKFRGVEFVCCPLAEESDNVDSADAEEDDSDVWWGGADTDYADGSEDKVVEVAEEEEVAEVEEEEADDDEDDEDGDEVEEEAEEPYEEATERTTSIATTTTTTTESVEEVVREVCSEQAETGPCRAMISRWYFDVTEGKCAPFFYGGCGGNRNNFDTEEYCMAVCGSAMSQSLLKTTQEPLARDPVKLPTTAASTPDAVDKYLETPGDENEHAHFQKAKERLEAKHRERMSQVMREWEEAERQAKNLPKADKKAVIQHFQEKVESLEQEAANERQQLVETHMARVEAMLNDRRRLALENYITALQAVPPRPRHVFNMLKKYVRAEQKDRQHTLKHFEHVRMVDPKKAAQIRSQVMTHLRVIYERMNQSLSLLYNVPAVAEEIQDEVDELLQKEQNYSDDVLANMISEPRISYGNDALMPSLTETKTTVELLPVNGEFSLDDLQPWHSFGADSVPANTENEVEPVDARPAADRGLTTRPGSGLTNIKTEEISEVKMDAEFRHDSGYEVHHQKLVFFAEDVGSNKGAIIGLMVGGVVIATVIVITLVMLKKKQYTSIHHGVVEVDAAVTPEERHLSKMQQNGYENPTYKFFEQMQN
Sequence of Acetylcholinesterase (Electrophorus electricus, UniProt O42275) (O42275 whole entry): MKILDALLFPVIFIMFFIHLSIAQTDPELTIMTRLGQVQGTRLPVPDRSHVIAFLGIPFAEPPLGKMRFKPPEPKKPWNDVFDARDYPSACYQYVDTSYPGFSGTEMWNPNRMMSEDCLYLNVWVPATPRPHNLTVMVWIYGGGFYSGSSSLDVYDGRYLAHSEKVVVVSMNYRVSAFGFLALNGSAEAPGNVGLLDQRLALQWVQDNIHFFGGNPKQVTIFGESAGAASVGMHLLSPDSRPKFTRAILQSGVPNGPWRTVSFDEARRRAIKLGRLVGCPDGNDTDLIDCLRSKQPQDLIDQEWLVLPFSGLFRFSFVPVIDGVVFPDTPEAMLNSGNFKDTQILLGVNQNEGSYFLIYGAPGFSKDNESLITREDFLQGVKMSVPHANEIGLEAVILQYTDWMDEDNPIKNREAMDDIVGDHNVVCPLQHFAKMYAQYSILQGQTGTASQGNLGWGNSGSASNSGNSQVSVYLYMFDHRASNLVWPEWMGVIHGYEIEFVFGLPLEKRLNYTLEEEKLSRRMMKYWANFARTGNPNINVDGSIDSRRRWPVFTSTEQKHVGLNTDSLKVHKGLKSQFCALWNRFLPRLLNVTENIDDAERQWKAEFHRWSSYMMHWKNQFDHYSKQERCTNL

For `COc1cc(CCc2ccc(Nc3c4c(nc5ccc(OC)cc35)CCCC4)cc2)cc(OC)c1`, the inhibition [1] was “inactive”, the inhibition [2] was “inactive” and the Activity [3] was “Toxic”. The Activity [4] was “Toxic”.
In the case of `Cc1c(C)c2c(c(C)c1O)CCC(C)(C(=O)O)O2` (stereo unspecified) [TROLOX], the EC50 [5] is reported as 16.2 µM.
In the case of `COc1cc(/C=C/c2ccc(Nc3c4c(nc5ccccc35)CCCC4)cc2)cc(OC)c1`, the inhibition [1] is reported as “inactive”, the inhibition [2] is reported as “inactive” and the Activity [6] is reported as “Toxic”. For the same compound, the Activity [4] was “Toxic”.
In the case of `Oc1ccc(/C=C/c2cc(O)cc(O)c2)cc1` [RESVERATROL], the inhibition [1] is reported as “inactive”, the inhibition [7] is reported as “inactive” and the inhibition [8] is reported as 30%. For the same compound, the EC50 [5] was 25.6 µM and the Activity [4] was “Non-Toxic”.
For `Oc1cc(O)cc(/C=C/c2ccc(Nc3c4c(nc5cc(Cl)ccc35)CCCC4)cc2)c1`, the IC50 [9] was 8.8 µM, the inhibition [2] was “inactive” and the inhibition [8] was 31.2%. For the same compound, the EC50 [5] was greater than 5000 µM, the Activity [10] was “Non-Toxic” and the Activity [11] was “Dose-dependent effect”. The Activity [12] was “Dose-dependent effect”, the Activity [13] was “Active” and the Activity [14] was “Active”. For the same compound, the Activity [15] was “Active”, the Activity [16] was “Dose-dependent effect” and the Activity [17] was “Active”. For the same compound, the Activity [18] was “Active” and the Activity [4] was “Toxic”.
For `COc1cc(CCc2ccc(Nc3c4c(nc5cc(Cl)ccc35)CCCC4)cc2)cc(OC)c1`, the IC50 [9] was 0.8 µM, the inhibition [2] was “inactive” and the Kd [19] was 7.31 µM. The inhibition [8] was 17.6%, the EC50 [5] was 155 µM and the Activity [3] was “Toxic”. The Activity [4] was “Toxic”.
Compound `CC(=O)N[C@@H](CS)C(=O)O` [ACETYLCYSTEINE] has an EC50 [5] of 28 µM.
With `COc1cc(CCc2ccc(Nc3c4c(nc5ccccc35)CCCC4)cc2)cc(OC)c1` the IC50 [9] was 14.2 µM, the inhibition [2] was “inactive” and the Activity [3] was “Toxic”. For the same compound, the Activity [4] was “Toxic”.
In the case of `Oc1cc(O)cc(CCc2ccc(Nc3c4c(nc5cc(Cl)ccc35)CCCC4)cc2)c1`, the IC50 [9] is reported as 1.3 µM, the inhibition [2] is reported as “inactive” and the inhibition [8] is reported as 37.3%. For the same compound, the EC50 [5] was greater than 5000 µM, the Activity [6] was “Toxic” and the Activity [4] was “Toxic”.
With `COc1cc(/C=C/c2ccc(Nc3c4c(nc5cc(Cl)ccc35)CCCC4)cc2)cc(OC)c1` the inhibition [1] was “inactive”, the inhibition [2] was “inactive” and the inhibition [8] was 21.6%. The Activity [3] was “Toxic” and the viability at 24 h, up to 50 µM [20] was 70%.
In the case of `COc1cc(/C=C/c2ccc(Nc3c4c(nc5ccc(OC)cc35)CCCC4)cc2)cc(OC)c1`, the inhibition [1] is reported as “inactive”, the inhibition [2] is reported as “inactive” and the Activity [3] is reported as “Toxic”. For the same compound, the Activity [4] was “Toxic”.
For `COc1ccc2nc3c(c(N)c2c1)CCCC3`, the inhibition [8] was less than 5%.
